Laboratory results: ChEMBL document CHEMBL1129328, “Structure-activity studies of 6-(tetrazolylalkyl)-substituted decahydroisoquinoline-3-carboxylic acid AMPA receptor antagonists. 1. Effects of stereochemistry, chain length, and chain substitution” (J Med Chem, 1996)

How the values were obtained:
[1] = biological target: T1, Glutamate receptor ionotropic, AMPA (Rattus norvegicus, UniProt P19490+P19491+P19492+P19493); experiment: Binding affinity at Ionotropic glutamate receptor AMPA in rat cortical tissue by [3H]AMPA displacement.
[2] = biological target: Glutamate receptor ionotropic, kainate; assay type: functional
[3] = biological target: Glutamate receptor ionotropic, kainate; experiment: Binding affinity at Ionotropic glutamate receptor kainate in rat cortical tissue by [3H]-kainic acid displacement.
In short: (§1)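 Displacement of radioligand from rat cortical tissue membranes: [3H]CGS 19755 for NMDA sites, [3H]kainic acid for kainate sites. Each determination run in triplicate unless otherwise indicated.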

[4] = biological target: Glutamate NMDA receptor; experiment: Binding affinity at N-methyl-D-aspartate glutamate receptor in rat cortical tissue by [3H]-CGS- 19755 displacement.; in short: as §1
[5] = biological target: Glutamate NMDA receptor; experiment: (§2) Compound was tested for NMDA receptor antagonistic activity by measuring its ability to inhibit depolarizations induced by 40 uM NMDA in rat cortical slice preparation.; assay type: functional
[6] = biological target: T1, Glutamate receptor ionotropic, AMPA; experiment: AMPA receptor antagonistic activity as inhibition of depolarizations induced by 40 uM AMPA in rat cortical slice preparation; assay type: functional
[7] = biological target: T1, Glutamate receptor ionotropic, AMPA; experiment: Compound was tested for AMPA receptor antagonistic activity by measuring its ability to inhibit depolarizations induced by 40 uM quisqualic acid in rat cortical slice preparation.; assay type: functional
In short: (§3)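 Rat cortical slice (cortical wedge) preparation. Antagonism measured as inhibition of depolarizations evoked by 40 uM AMPA (a few cases 40 uM quisqualic acid instead) or 40 uM NMDA. Compounds were also applied alone to check for agonist activity.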

[8] = biological target: Glutamate NMDA receptor (Rattus norvegicus) (UniProt P35439+Q00959+Q00960+Q00961+Q62645+Q8VHN2+Q9R1M7); experiment: as §2; assay type: functional; in short: as §3
[9] = biological target: T1, Glutamate receptor ionotropic, AMPA; experiment: Compound was tested for AMPA receptor antagonistic activity by measuring its ability to inhibit depolarizations induced by 40 uM AMPA in rat cortical slice preparation; assay type: functional; in short: as §3

| IC50 [1] | IC50 [2] | IC50 [3] | IC50 [4] | IC50 [5] | IC50 [6] | IC50 [7] | inhibition [8] | IC50 [9] | Compound |
| --- | --- | --- | --- | --- | --- | --- | --- | --- | --- |
| > 100 µM | > 100 µM | > 100 µM | 65.8 µM | > 100 µM | > 100 µM |  |  |  | CN(Cc1nn[nH]n1)[C@H]1CC[C@H]2CN[C@H](C(=O)O)C[C@H]2C1 |
| 84.5 µM | > 100 µM | > 100 µM | 0.94 µM | 1.4 µM |  | > 100 µM |  |  | O=C(O)[C@@H]1C[C@H]2C[C@@H](Cc3nnn[nH]3)CC[C@H]2CN1 |
| 24 µM | > 100 µM | 55 µM | 5.9 µM | 28.3 µM | 29.5 µM |  |  |  | O=C(O)[C@@H]1C[C@H]2C[C@@H](OCc3nn[nH]n3)CC[C@H]2CN1 |
| 57 µM | < 100 µM | > 100 µM | > 100 µM | > 100 µM | 27.6 µM |  |  |  | O=C(O)[C@@H]1C[C@H]2C[C@@H](CCCCc3nnn[nH]3)CC[C@H]2CN1 |
| > 100 µM | > 100 µM | > 100 µM | 12.8 µM |  | > 100 µM |  | 50% |  | O=C(O)[C@@H]1NCC[C@H]2CC(CCc3nnn[nH]3)CC[C@H]21 (stereo partly drawn) |
| > 100 µM | > 100 µM | > 10 µM | > 10 µM | > 100 µM | > 100 µM |  |  |  | O=C(O)C1Cc2cc(CCc3nnn[nH]3)ccc2CN1 (stereo not drawn) |
| 16.8 µM | > 100 µM | 18.7 µM | 27 µM | > 100 µM |  | 22 µM |  |  | O=C(O)[C@@H]1C[C@H]2C[C@@H](CCCc3nnn[nH]3)CC[C@H]2CN1 |
| > 100 µM | > 100 µM | > 100 µM | > 10 µM | > 100 µM | > 100 µM |  |  |  | O=C(O)[C@H]1C[C@H]2CC(CCc3nnn[nH]3)CC[C@H]2CN1 (stereo partly drawn) |
| > 100 µM | > 100 µM | > 100 µM | > 100 µM | > 100 µM | > 100 µM |  |  |  | O=C(O)[C@@H]1C[C@H]2C[C@@H](CCc3nnn[nH]3)CC[C@@H]2CN1 |
| 9.8 µM | 23.6 µM | > 100 µM | 15.1 µM | 100 µM |  |  |  | 9 µM | O=C(O)[C@@H]1C[C@H]2C[C@@H](C(Cc3nnn[nH]3)c3ccccc3)CC[C@H]2CN1 (stereo partly drawn) |
| 4.21 µM |  | 27.3 µM | > 100 µM |  |  |  |  |  | CC(C[C@H]1CC[C@H]2CN[C@H](C(=O)O)C[C@H]2C1)c1nnn[nH]1 (stereo partly drawn) |
| 59.6 µM | > 100 µM | 180 µM | 60.6 µM |  | > 100 µM |  |  |  | O=C(O)[C@@H]1C[C@H]2C[C@H](CCc3nnn[nH]3)CC[C@H]2CN1 |
| 23.1 µM |  | > 100 µM | > 100 µM |  |  |  |  |  | O=CN(Cc1nn[nH]n1)[C@H]1CC[C@H]2CN[C@H](C(=O)O)C[C@H]2C1 |
| > 100 µM | > 100 µM | > 100 µM | 5.3 µM | 13.6 µM | > 100 µM |  |  |  | O=C(O)[C@@H]1C[C@H]2C[C@H](OCc3nn[nH]n3)CC[C@H]2CN1 |
| > 100 µM | > 100 µM | > 100 µM | 11.5 µM | 33.4 µM | 69.3 µM |  |  |  | O=C(O)[C@@H]1C[C@H]2C[C@@H](NCc3nn[nH]n3)CC[C@H]2CN1 |
|  | 31.7 µM | 247 µM |  | 61.3 µM | 6 µM |  |  |  | O=C(O)[C@@H]1C[C@H]2C[C@@H](CCc3nn[nH]n3)CC[C@H]2CN1 [TEZAMPANEL ANHYDROUS] |
| 3 µM | 58 µM | 35 µM | 53.2 µM | > 100 µM |  |  |  | 6 µM | CC(Cc1nnn[nH]1)[C@H]1CC[C@H]2CN[C@H](C(=O)O)C[C@H]2C1 (stereo partly drawn) |

| Compound | IC50 [1] | IC50 [2] | IC50 [3] | IC50 [4] | IC50 [5] | IC50 [6] | IC50 [7] | inhibition [8] | IC50 [9] |
| --- | --- | --- | --- | --- | --- | --- | --- | --- | --- |
| O=C(O)[C@@H]1C[C@H]2C[C@@H](c3nnn[nH]3)CC[C@H]2CN1 | 12.8 µM | > 100 µM | 31.8 µM |  | 7.5 µM | 40.9 µM |  |  |  |
